Experimental data: ChEMBL document CHEMBL4351008, “Discovery of novel pyrimidine-based benzothiazole derivatives as potent cyclin-dependent kinase 2 inhibitors with anticancer activity” (Eur J Med Chem, 2019)

How the values were obtained:
HCT-116 = assay: Antiproliferative activity against human HCT116 cells incubated for 48 hrs by MTT assay; format: functional, cell-based; settings: HCT-116, 48 h
Outline: (§1)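 Cells kept at 37 °C in humidified 5% CO2: MDA-MB-231, MCF-7, HeLa and HCT116 in RPMI-1640; PC-3 in DMEM/F12; both media had 10% FBS. Compounds came from 60 mM DMSO stocks diluted in medium. At 70–80% confluence, cells got fresh medium with compound for 48 h at 37 °C, with 0.1% DMSO as negative control. MTT (5 mg/mL stock) was added for 4 h, and formazan was dissolved in DMSO and read at 570 nm. % inhibition was taken relative to control, IC50 was fitted, and data are mean ± SD of three independent experiments in duplicate.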

MDA-MB-231 = assay: Antiproliferative activity against human MDA-MB-231 cells incubated for 48 hrs by MTT assay; format: functional, cell-based; settings: MDA-MB-231, 48 h; outline: as §1
MCF7 = assay: Antiproliferative activity against human MCF7 cells incubated for 48 hrs by MTT assay; format: functional, cell-based; settings: MCF7, 48 h; outline: as §1
HeLa = assay: Antiproliferative activity against human HeLa cells incubated for 48 hrs by MTT assay; format: functional, cell-based; outline: as §1
PC-3 = assay: Antiproliferative activity against human PC3 cells incubated for 48 hrs by MTT assay; format: functional, cell-based; settings: PC-3, 48 h; outline: as §1
[1] = biological target: CDK2/Cyclin A2 (Homo sapiens) (UniProt P24941+P20248); assay: Inhibition of CDK2/cyclin A2 (unknown origin) using histone H1 and ATP as substrate at 1 uM incubated for 40 mins by kinase-glo luminescence assay relative to control; format: protein-complex assay
Outline: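 Recombinant CDK2/cyclin A2 (0.2 µg/mL) was run with 0.1 mg/mL histone H1 and 10 µM ATP in 40 mM Tris pH 7.4, 10 mM MgCl2, 0.1 mg/mL BSA and 1 mM DTT, for 40 min at 30 °C. Compound was tested at 1 µM final, with 1% DMSO final. Remaining ATP was quantified by Kinase-Glo Plus luminescence, which is inversely related to kinase activity.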

CDK2/Cyclin A2 = CDK2/Cyclin A2 (Homo sapiens, UniProt P24941); assay: Inhibition of CDK2/cyclin A2 (unknown origin) using histone H1 and ATP as substrate incubated for 40 mins by kinase-glo luminescence assay; format: protein-complex assay

SMILES	IC50 (HCT-116) [µM]	IC50 (MDA-MB-231) [µM]	IC50 (MCF7) [µM]	IC50 (HeLa) [µM]	IC50 (PC-3) [µM]	inhibition [1] [%]	IC50 (CDK2/Cyclin A2) [µM]
CS(=O)(=O)c1ccc(Nc2ncc(F)c(Nc3nc4ccc(Cl)cc4s3)n2)cc1	20.7	11.1	> 50	> 50	> 50	–	–
Cc1ccc2nc(Nc3ccnc(Nc4ccc(S(N)(=O)=O)cc4)n3)sc2c1	0.9	3.87	5.74	0.66	1.64	82	–
Cc1ncc(-c2ccnc(Nc3ccc(S(C)(=O)=O)cc3)n2)n1C(C)C [AZD-5438]	0.47	7.2	10.7	0.73	0.36	–	–
CS(=O)(=O)c1ccc(Nc2nccc(Nc3nc4ccccc4s3)n2)cc1	8.37	5.91	10.6	11.3	1.71	80	–
COc1ccc2nc(Nc3nc(Nc4ccc(S(N)(=O)=O)cc4)ncc3F)sc2c1	11.5	26.6	> 50	13	> 50	–	–
COc1ccc2nc(Nc3nc(Nc4ccc(S(C)(=O)=O)cc4)ncc3F)sc2c1	2.63	4.74	5.85	25.4	1.27	–	–
Cc1ccc2nc(Nc3nc(Nc4ccc(S(N)(=O)=O)cc4)ncc3C)sc2c1	3.87	9.08	> 50	3.28	2.71	–	–
Cc1cnc(Nc2cccc(F)c2)nc1Nc1nc2ccccc2s1	27.8	> 50	> 50	16.3	> 50	–	–
NS(=O)(=O)c1ccc(Nc2ncc(F)c(Nc3nc4ccc(Cl)cc4s3)n2)cc1	8.62	2.79	8.34	8.77	1.43	–	–
Cc1cnc(Nc2ccc(S(C)(=O)=O)cc2)nc1Nc1nc2ccccc2s1	0.76	14.8	6.55	0.46	> 50	90	0.0378
COc1cccc(Nc2ncc(C)c(Nc3nc4ccccc4s3)n2)c1	> 50	> 50	> 50	> 50	> 50	–	–
CS(=O)(=O)c1ccc(Nc2nccc(Nc3nc4ccc(F)cc4s3)n2)cc1	0.86	2.08	> 60	0.56	1.94	89	–
Cc1cnc(Nc2ccc(S(C)(=O)=O)cc2)nc1Nc1nc2ccc(Cl)cc2s1	2.5	5.9	4.32	4.18	13.4	81	–
Cc1cnc(Nc2ccc(Cl)cc2)nc1Nc1nc2ccccc2s1	> 50	> 50	> 50	> 50	> 50	–	–
NS(=O)(=O)c1ccc(Nc2ncc(F)c(Nc3nc4ccccc4s3)n2)cc1	3.26	22.6	> 50	4.52	> 50	93	0.0165
COc1ccc(Nc2ncc(C)c(Nc3nc4ccccc4s3)n2)cc1	> 50	> 50	> 50	> 50	> 50	–	–
Cc1cnc(Nc2ccc([N+](=O)[O-])cc2)nc1Nc1nc2ccccc2s1	6.33	22.5	> 50	34.3	> 50	–	–

SMILES	IC50 (HCT-116) [µM]	IC50 (MDA-MB-231) [µM]	IC50 (MCF7) [µM]	IC50 (HeLa) [µM]	IC50 (PC-3) [µM]	inhibition [1] [%]	IC50 (CDK2/Cyclin A2) [µM]
Cc1ccc2nc(Nc3nc(Nc4ccc(S(N)(=O)=O)cc4)ncc3F)sc2c1	1.46	6.39	24.5	1.89	4.96	92	0.0214
CS(=O)(=O)c1ccc(Nc2ncc(F)c(Nc3nc4ccccc4s3)n2)cc1	3.27	4.98	6.88	3.17	2.83	95	0.0127
COc1ccc2nc(Nc3ccnc(Nc4ccc(S(C)(=O)=O)cc4)n3)sc2c1	2.27	32.7	> 50	4.13	2.7	–	–
Cc1ccc2nc(Nc3ccnc(Nc4ccc(S(C)(=O)=O)cc4)n3)sc2c1	1.75	4.44	> 50	2.3	> 50	77	–
Cc1ccc2nc(Nc3nc(Nc4ccc(S(C)(=O)=O)cc4)ncc3F)sc2c1	9.18	14.3	> 50	17.2	> 50	–	–
Cc1cnc(Nc2ccc(S(N)(=O)=O)cc2)nc1Nc1nc2ccc(F)cc2s1	2.01	7.58	> 50	3.46	6.98	–	–
Cc1cnc(Nc2ccc(S(N)(=O)=O)cc2)nc1Nc1nc2ccccc2s1	1.66	16.8	> 50	2.8	> 50	91	0.0217
NS(=O)(=O)c1ccc(Nc2nccc(Nc3nc4ccccc4s3)n2)cc1	5.17	5	15.3	2.06	3.1	84	–
Cc1cnc(Nc2ccc(N3CCCCC3)cc2)nc1Nc1nc2ccccc2s1	18.7	37.2	> 50	4.34	> 50	–	–
Cc1cnc(Nc2ccc(S(C)(=O)=O)cc2)nc1Nc1nc2ccc(F)cc2s1	24	> 50	3.26	> 50	> 50	–	–
Cc1cnc(Nc2ccc(C(C)C)cc2)nc1Nc1nc2ccccc2s1	> 50	> 50	> 50	> 50	> 50	–	–
CS(=O)(=O)c1ccc(Nc2nccc(Nc3nc4ccc(Cl)cc4s3)n2)cc1	1.35	> 50	> 50	1.4	> 50	–	–
Cc1cnc(Nc2ccc(S(N)(=O)=O)cc2)nc1Nc1nc2ccc(Cl)cc2s1	2.52	9.42	8.43	3.73	5.4	90	–
Cc1cnc(Nc2ccc(F)cc2)nc1Nc1nc2ccccc2s1	> 50	> 50	> 50	> 50	> 50	–	–
COc1ccc2nc(Nc3ccnc(Nc4ccc(S(N)(=O)=O)cc4)n3)sc2c1	1.48	6.24	11	1.73	3.03	–	–
COc1ccc2nc(Nc3nc(Nc4ccc(S(N)(=O)=O)cc4)ncc3C)sc2c1	7.86	> 50	> 50	36.7	> 50	–	–
CS(=O)(=O)c1ccc(Nc2ncc(F)c(Nc3nc4ccc(F)cc4s3)n2)cc1	> 50	8.9	> 50	> 50	> 50	–	–
